Results: ChEMBL document CHEMBL1128448, “Synthesis and antifungal activity of new azole derivatives containing an N-acylmorpholine ring” (1995)
Converted amounts (≈) assume the structure as drawn.

Assays:
Candida albicans [1] = test: In vitro evaluation of minimum inhibitory concentration against Candida albicans 76; assay type: functional; conditions: Candida albicans; read-out: MIC
How it was run: (§1)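 Stocks are 800 μg/mL in 50% ethanol. Each plate gets 10 μL of inoculum at 10^5 cfu/mL. Incubation at 25 °C, 48 h for yeasts and 120 h for dermatophytes and molds. Organisms are ATCC strains or clinical isolates.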

Candida albicans [2] = test: In vivo evaluation of minimum inhibitory concentration against Candida albicans 406; assay type: functional; conditions: Candida albicans; read-out: MIC
How it was run: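 Broth macrodilution MIC following NCCLS M27-P, in RPMI-1640 buffered with 0.165 M MOPS. Fluconazole was dissolved in water and other drugs in DMSO. C. parapsilosis ATCC 22019 served as the reference strain in every run. MIC was the lowest concentration giving turbidity at or below the 80% inhibition standard.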

Candida albicans [3] = test: Evaluation of […] antifungal activity against Candida albicans 60 by broth macro dilution method; assay type: functional
How it was run: (§2)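 Yeast MIC and MFC by broth macrodilution per NCCLS M27-P in RPMI-1640 buffered with 0.165 M MOPS. Fluconazole in sterile water, other drugs in DMSO. C. parapsilosis ATCC 22019 is the reference strain in each run. MIC is the lowest concentration with turbidity ≤ the 80% inhibition standard. For MFC, 0.04 mL from clear tubes is plated on Sabouraud agar; MFC is the lowest concentration giving ≤1 colony.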

Cryptococcus neoformans = test: Evaluation of In vitro antifungal activity against Cryptococcus neoformans 87 by broth macro dilution method; assay type: functional; how it was run: as §2
Kluyveromyces marxianus [4] = test: Evaluation of In vitro antifungal activity against yeasts by broth macro dilution method; assay type: functional; how it was run: as §2
Candida parapsilosis [5] = test: Evaluation of In vitro antifungal activity against Candida parapsilosis ATCC 22019 by broth macro dilution method; assay type: functional; conditions: Lodderomyces parapsilosis; how it was run: as §2
[6] = system: Meyerozyma guilliermondii; test: Evaluation of In vitro antifungal activity against Candida guilliermondii 26 by broth macro dilution method; assay type: functional; how it was run: as §2
Rattus norvegicus = test: In vivo evaluation of antifungal activity against vaginal candidosis in rat at dose 0.25 mg/kg on 15th day; assay type: functional
How it was run: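 Groups of 10 female Wistar rats given estradiol 25 mg/kg sc on day -5, infected intravaginally with C. albicans by sterile swab on day 0; infection confirmed on day 3 by swab culture (TSB, then Sabouraud agar). Oral dosing once daily on days 3, 4, 5; vehicle controls. Vaginal swabs cultured on days 10 and 15; read-out % cured (culture-negative).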

Kluyveromyces marxianus [7] = test: Evaluation of In vitro antifungal activity against Candida pseudotropicalis ATCC 28838 by broth macro dilution method; assay type: functional; how it was run: as §2
Nakaseomyces glabratus [8] = test: Evaluation of In vitro antifungal activity against Torulopsis glabrata 78 by broth macro dilution method; assay type: functional; how it was run: as §2
Aspergillus niger = test: In vitro evaluation of minimum inhibitory concentration against Aspergillus niger 18; assay type: functional; conditions: Aspergillus niger; read-out: MIC; how it was run: as §1
Candida parapsilosis [9] = test: In vitro evaluation of minimum inhibitory concentration against Candida parapsilosis 61; assay type: functional; how it was run: as §1
Mus sp. [10] = test: In vivo evaluation of % survival rate after peroral administration on 3rd day at dose 0.5 mg/kg; assay type: functional; conditions: route oral
Rhodotorula mucilaginosa = test: In vitro evaluation of minimum inhibitory concentration against Rhodotorula rubra 16; assay type: functional; conditions: Rhodotorula mucilaginosa; read-out: MIC; how it was run: as §1
Pichia kudriavzevii = test: In vitro evaluation of minimum inhibitory concentration against Candida krusei 70; assay type: functional; how it was run: as §1
Nakaseomyces glabratus [11] = test: In vitro evaluation of minimum inhibitory concentration against Torulopsis glabrata 78; assay type: functional; how it was run: as §1
[12] = system: Meyerozyma guilliermondii; test: In vitro evaluation of minimum inhibitory concentration against Candida guilliermondii 26; assay type: functional; how it was run: as §1
Candida albicans [13] = test: Evaluation of In vitro antifungal activity against Candida albicans 60 by broth macro dilution method
Mus sp. [14] = test: In vivo evaluation of % survival rate after peroral administration on 5th day at dose 0.5 mg/kg; assay type: functional; conditions: route oral
Aspergillus fumigatus = test: In vitro evaluation of minimum inhibitory concentration against Aspergillus fumigatus 33; assay type: functional; how it was run: as §1
Candida albicans [15] = test: Evaluation of In vitro antifungal activity against Candida albicans ATCC 10231 by broth macro dilution method; assay type: functional; how it was run: as §2
Candida albicans [16] = test: Evaluation of In vitro antifungal activity against Candida albicans 406 by broth macro dilution method; assay type: functional; how it was run: as §2
Candida parapsilosis [17] = test: Evaluation of In vitro antifungal activity against Candida parapsilosis ATCC 141095 by broth macro dilution method; assay type: functional; conditions: Lodderomyces parapsilosis; how it was run: as §2
Mus sp. [18] = test: In vivo evaluation of % survival rate after peroral administration on 7th day at dose 1 mg/kg; assay type: functional; conditions: Mus sp., po
Candida albicans [19] = test: Evaluation of In vitro antifungal activity against Candida albicans C52 by broth macro dilution method; assay type: functional; how it was run: as §2
Mus sp. [20] = test: In vivo evaluation of % survival rate after peroral administration on 9th day at dose 1 mg/kg; assay type: functional; conditions: route oral, 1 mg/kg
Mus sp. [21] = test: In vivo evaluation of % survival rate after peroral administration on 3rd day at dose 1 mg/kg; assay type: functional; conditions: Mus sp., po
Candida tropicalis = test: In vitro evaluation of minimum inhibitory concentration against Candida tropicalis 2.11; assay type: functional; conditions: Candida tropicalis; read-out: MIC; how it was run: as §1

For `C[C@@H](NC(=O)c1ccc(C(F)(F)F)cc1)[C@](O)(Cn1cncn1)c1ccc(F)cc1F`, the MIC (Candida albicans [1]) was 80 µg/mL (≈ 182 µM), the MIC (Candida albicans [2]) was 0.15 µg/mL (≈ 0.341 µM) and the MIC (Candida albicans [3]) was < 0.031 µg/mL. For the same compound, the MFC (Cryptococcus neoformans) was > 64 µg/mL, the MIC (Cryptococcus neoformans) was 0.5 µg/mL (≈ 1.14 µM) and the MIC (Kluyveromyces marxianus [4]) was < 0.031 µg/mL. For the same compound, the MFC (Candida parapsilosis [5]) was 2 µg/mL (≈ 4.54 µM), the MIC (Candida parapsilosis [5]) was 0.125 µg/mL (≈ 0.284 µM) and the MFC [6] was 4 µg/mL (≈ 9.08 µM). For the same compound, the MIC [6] was 0.25 µg/mL (≈ 0.568 µM), the Cure rate (Rattus norvegicus) was 100% and the MFC (Kluyveromyces marxianus [7]) was 2 µg/mL (≈ 4.54 µM). The MFC (Nakaseomyces glabratus [8]) was > 64 µg/mL, the MIC (Nakaseomyces glabratus [8]) was 8 µg/mL (≈ 18.2 µM) and the MIC (Aspergillus niger) was 40 µg/mL (≈ 90.8 µM). It also gave an MIC (Candida parapsilosis [9]) of 2.5 µg/mL (≈ 5.68 µM), a survival at 0.5 mg/kg (Mus sp. [10]) of 100% and an MIC (Rhodotorula mucilaginosa) of 1.25 µg/mL (≈ 2.84 µM). It also gave an MIC (Pichia kudriavzevii) of 20 µg/mL (≈ 45.4 µM), an MIC (Nakaseomyces glabratus [11]) of 20 µg/mL (≈ 45.4 µM) and an MIC [12] of 0.63 µg/mL (≈ 1.43 µM). For the same compound, the MFC (Candida albicans [13]) was > 64 µg/mL, the survival at 0.5 mg/kg (Mus sp. [14]) was 100% and the MIC (Aspergillus fumigatus) was 20 µg/mL (≈ 45.4 µM). The MFC (Candida albicans [15]) was > 64 µg/mL, the MIC (Candida albicans [15]) was 0.063 µg/mL (≈ 0.143 µM) and the MFC (Candida albicans [16]) was > 64 µg/mL. For the same compound, the MIC (Candida albicans [16]) was < 0.031 µg/mL, the MFC (Candida parapsilosis [17]) was 32 µg/mL (≈ 72.7 µM) and the MIC (Candida parapsilosis [17]) was 1 µg/mL (≈ 2.27 µM). The survival at 1 mg/kg (Mus sp. [18]) was 100%, the MFC (Candida albicans [19]) was > 64 µg/mL and the MIC (Candida albicans [19]) was < 0.031 µg/mL. It also gave a Survival (Mus sp. [20]) of 100%, a survival at 1 mg/kg (Mus sp. [21]) of 100% and an MIC (Candida tropicalis) of 80 µg/mL (≈ 182 µM).
